Among the data in paper PMC3085951 (Journal of controlled release : official journal of the …, 2011) are Kd values, retold here.

For the test, the target named is MT1-160p (Homo sapiens, UniProt P50281). The test can be described thus: Phage ELISA, apparent Kd of phage-displayed peptide with MT1-160p. The test is classed as binding. In short, it runs like this:
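MT1-160p (MT1-MMP residues 160–174) coated at 100 µg/ml in carbonate buffer pH 9.6, 4°C overnight, then blocked with 1% BSA/PBS. Selected phages bound 2 h at 37°C, then PBST washes. Mouse anti-M13 (1:1000) 1 h at 37°C, then HRP goat anti-mouse (1:2500). TMB 30 min at 37°C in the dark, stopped with 2 M H2SO4, A450. Coated wells without phage served as blanks.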
(An ELISA detects its analyte on a solid surface through an enzyme-linked reagent.)

pKd: −log10 of the molar value. Peptide text beside a SMILES is read from it.

With `CC(C)C[C@H](NC(=O)[C@H](Cc1ccccc1)NC(=O)[C@@H](NC(=O)[C@H](CCCCN)NC(=O)[C@@H](NC(=O)[C@H](CC(N)=O)NC(=O)[C@H](Cc1c[nH]cn1)NC(=O)[C@H](CC(C)C)NC(=O)[C@H](Cc1c[nH]cn1)NC(=O)[C@H](CCCCN)NC(=O)[C@H](Cc1c[nH]c2ccccc12)NC(=O)[C@@H](N)Cc1c[nH]cn1)[C@@H](C)O)[C@@H](C)O)C(=O)O` [MT1-AF7p] (H-HWKHLHNTKTFL-OH), the pKd is 10.12.

The pKd is the Kd on a negative log10 scale, so that one unit is a factor of ten.
